Source: ChEMBL document CHEMBL1131294, “Universal template approach to drug design: polyamines as selective muscarinic receptor antagonists” (J Med Chem, 1998)

Experiments:
[1] = target: Muscarinic acetylcholine receptor M3 (Rattus norvegicus, UniProt P08483); experiment: Inhibition of [3H]NMS binding to rat submaxillary gland Muscarinic acetylcholine receptor M3
Outline: (§1)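 Competition against 0.7-0.8 nM [3H]NMS using homogenates of rat heart (M2) or submaxillary gland (M3), 500 µg protein each, or NG 108-15 cells (M4), 600 µg protein. Incubation 2 h at 25 °C in 50 mM sodium phosphate pH 7.4 with 2 mM MgCl2 and 1% BSA. Nonspecific binding defined with 10 µM atropine. Filtration; Ki by Cheng-Prusoff; at least three experiments, each in triplicate.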

[2] = target: Muscarinic acetylcholine receptor M3 (Cavia porcellus, UniProt Q8VH26); experiment: Antagonist affinity evaluated against Muscarinic acetylcholine receptor M3 in isolated guinea pig longitudinal Ileum.; type: functional, tissue-based; conditions: read-out: pA2 (converted)
Chain of Muscarinic acetylcholine receptor M3 (Cavia porcellus, UniProt Q8VH26) (Q8VH26 whole entry): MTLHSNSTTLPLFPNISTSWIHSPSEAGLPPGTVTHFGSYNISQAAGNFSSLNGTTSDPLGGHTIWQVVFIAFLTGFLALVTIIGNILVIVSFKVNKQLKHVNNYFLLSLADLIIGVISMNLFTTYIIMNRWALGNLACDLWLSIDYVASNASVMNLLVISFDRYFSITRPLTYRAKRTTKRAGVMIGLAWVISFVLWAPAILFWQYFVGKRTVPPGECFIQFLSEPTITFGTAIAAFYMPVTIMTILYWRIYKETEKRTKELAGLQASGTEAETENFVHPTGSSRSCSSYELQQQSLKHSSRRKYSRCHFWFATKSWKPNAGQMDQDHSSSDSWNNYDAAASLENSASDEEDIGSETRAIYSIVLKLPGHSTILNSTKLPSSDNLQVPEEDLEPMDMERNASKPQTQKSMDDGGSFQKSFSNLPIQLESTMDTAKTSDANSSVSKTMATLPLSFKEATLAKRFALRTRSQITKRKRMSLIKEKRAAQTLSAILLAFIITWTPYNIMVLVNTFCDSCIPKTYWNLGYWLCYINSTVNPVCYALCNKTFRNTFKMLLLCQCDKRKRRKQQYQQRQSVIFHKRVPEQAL
Outline: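 Guinea pig left atria (M2, negative inotropism, electrically driven at 1 Hz) and ileum longitudinal muscle (M3, contraction). Agonist: arecaidine propargyl ester. Ileum: isotonic recording, at least 30 min equilibration. APE curves (0.01-0.5 µM) taken at 30-min intervals, the second curve serving as control. After 60 min antagonist incubation the curve was repeated. Dose ratios at agonist EC50, 3-6 antagonist concentrations, 4-6 replicates each; pA2 from Schild plots constrained to slope -1.0.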

[3] = target: T1, Muscarinic acetylcholine receptor M4 (Rattus norvegicus, UniProt P08485); experiment: […] to Muscarinic acetylcholine receptor M4; outline: as §1
T1 sequence (P08485 whole entry): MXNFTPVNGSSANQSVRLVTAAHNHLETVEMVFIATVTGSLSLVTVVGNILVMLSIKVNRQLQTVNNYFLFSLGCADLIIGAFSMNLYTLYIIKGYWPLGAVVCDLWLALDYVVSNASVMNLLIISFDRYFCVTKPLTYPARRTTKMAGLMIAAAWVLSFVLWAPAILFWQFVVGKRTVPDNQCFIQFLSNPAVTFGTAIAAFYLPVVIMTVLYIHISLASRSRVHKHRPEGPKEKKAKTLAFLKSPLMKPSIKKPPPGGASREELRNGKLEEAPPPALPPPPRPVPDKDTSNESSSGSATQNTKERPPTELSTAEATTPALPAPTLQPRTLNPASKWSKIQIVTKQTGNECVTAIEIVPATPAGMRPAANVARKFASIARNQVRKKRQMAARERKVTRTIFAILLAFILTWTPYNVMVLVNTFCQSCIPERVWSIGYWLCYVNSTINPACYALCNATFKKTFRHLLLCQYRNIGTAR

[4] = target: Muscarinic acetylcholine receptor M2 (Cavia porcellus); experiment: Antagonist affinity evaluated against Muscarinic acetylcholine receptor M2 in isolated guinea pig left atrium; conditions: read-out: pA2 (converted)
[5] = target: T2, Muscarinic acetylcholine receptor M2 (Rattus norvegicus, UniProt P10980); experiment: Inhibition of [3H]NMS binding to rat heart Muscarinic acetylcholine receptor M2
T2 sequence (P10980 whole entry): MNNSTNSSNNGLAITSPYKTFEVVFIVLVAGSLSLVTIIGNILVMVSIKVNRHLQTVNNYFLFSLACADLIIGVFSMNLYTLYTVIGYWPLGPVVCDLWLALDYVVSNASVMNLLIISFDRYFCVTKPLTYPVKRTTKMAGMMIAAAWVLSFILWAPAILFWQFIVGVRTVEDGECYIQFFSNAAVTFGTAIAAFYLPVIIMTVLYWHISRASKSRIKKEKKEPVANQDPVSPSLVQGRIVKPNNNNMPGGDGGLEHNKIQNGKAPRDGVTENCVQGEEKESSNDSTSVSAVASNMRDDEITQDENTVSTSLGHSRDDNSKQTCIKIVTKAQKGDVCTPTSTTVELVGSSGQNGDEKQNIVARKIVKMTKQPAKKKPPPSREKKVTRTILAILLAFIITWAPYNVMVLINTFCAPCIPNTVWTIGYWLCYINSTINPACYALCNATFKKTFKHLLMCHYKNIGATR

[6] = target: T3, Muscarinic acetylcholine receptor M1 (Rattus norvegicus, UniProt P08482); experiment: Binding affinity for rat cortex Muscarinic acetylcholine receptor M1
T3 sequence (P08482 whole entry): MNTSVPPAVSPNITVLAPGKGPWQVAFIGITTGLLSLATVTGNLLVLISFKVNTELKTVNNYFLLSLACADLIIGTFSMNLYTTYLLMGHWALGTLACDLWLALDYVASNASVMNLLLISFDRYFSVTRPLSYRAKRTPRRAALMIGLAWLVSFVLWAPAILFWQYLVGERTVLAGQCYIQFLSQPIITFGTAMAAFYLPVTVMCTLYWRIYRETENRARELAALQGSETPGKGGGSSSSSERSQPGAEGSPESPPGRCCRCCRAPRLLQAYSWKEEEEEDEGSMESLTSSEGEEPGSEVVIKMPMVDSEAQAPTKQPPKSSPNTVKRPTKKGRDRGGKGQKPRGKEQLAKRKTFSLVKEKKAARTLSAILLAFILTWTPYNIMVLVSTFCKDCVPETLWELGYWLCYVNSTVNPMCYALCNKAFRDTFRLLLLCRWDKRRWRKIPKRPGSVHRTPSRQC
Outline: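 Rat cerebral cortex homogenate (200 µg protein) competed against 5 nM [3H]pirenzepine. Incubation 2 h at 25 °C in 50 mM sodium phosphate pH 7.4 with 2 mM MgCl2 and 1% BSA. Nonspecific binding defined with 10 µM atropine. Filtration on PEI-soaked glass-fiber filters. Ki by Cheng-Prusoff; at least three experiments, each in triplicate.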

Chain of Muscarinic acetylcholine receptor M3 (Rattus norvegicus, UniProt P08483) (P08483 whole entry): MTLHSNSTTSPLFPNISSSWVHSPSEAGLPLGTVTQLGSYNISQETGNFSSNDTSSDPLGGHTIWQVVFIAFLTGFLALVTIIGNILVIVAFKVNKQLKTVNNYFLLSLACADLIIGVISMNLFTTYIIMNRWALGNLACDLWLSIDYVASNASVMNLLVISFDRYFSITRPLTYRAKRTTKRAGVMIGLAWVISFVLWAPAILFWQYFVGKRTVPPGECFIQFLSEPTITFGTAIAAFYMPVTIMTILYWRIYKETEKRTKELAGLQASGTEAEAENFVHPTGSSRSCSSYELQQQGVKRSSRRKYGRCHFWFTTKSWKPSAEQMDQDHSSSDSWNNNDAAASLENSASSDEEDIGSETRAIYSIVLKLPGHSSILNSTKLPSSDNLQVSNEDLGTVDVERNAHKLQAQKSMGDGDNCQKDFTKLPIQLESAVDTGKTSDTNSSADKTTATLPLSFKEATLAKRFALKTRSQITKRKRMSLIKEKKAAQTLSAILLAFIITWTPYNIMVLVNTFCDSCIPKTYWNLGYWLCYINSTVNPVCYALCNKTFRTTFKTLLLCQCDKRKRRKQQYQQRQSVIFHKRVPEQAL

Compound	Ki [1]	Kb [2]	Ki [3]	Kb [4]	Ki [5]	Ki [6]
CN(CCCCCCCCN(C)CCCCCCN(CC(=O)N1c2ccccc2NC(=O)c2ccccc21)CC(=O)N1c2ccccc2NC(=O)c2ccccc21)CCCCCCNCC(=O)N1c2ccccc2NC(=O)c2ccccc21	110 nM	44.7 nM	41.7 nM	0.2 nM	0.437 nM	0.955 nM
CN(CCCCCCCCN(C)C(=O)CCCCCN(CC(=O)N1c2ccccc2C(=O)Nc2cccnc21)CC(=O)N1c2ccccc2C(=O)Nc2cccnc21)C(=O)CCCCCN		7240 nM		5620 nM		
CN(CCCCCCCCN(C)C(=O)CCCCCNCCCCC(=O)N1c2ccccc2C(=O)Nc2cccnc21)C(=O)CCCCCN	70.8 nM	13.8 nM	63.1 nM			63.1 nM
CN(CCCCCCCCN(C)C(=O)CCCCCNCC(=O)N1c2ccccc2C(=O)Nc2cccnc21)C(=O)CCCCCNCC(=O)N1c2ccccc2C(=O)Nc2cccnc21		72.4 nM		0.501 nM		
CN(CCCCCCN)CCCCCCCCN(C)CCCCCCNCCCC(=O)N1c2ccccc2C(=O)Nc2cccnc21	3.02 nM	4.79 nM	1.45 nM			0.501 nM
CN(CCCCCCCCN(C)C(=O)CCCCCNCC(=O)N1c2ccccc2C(=O)Nc2cccnc21)C(=O)CCCCCN	158 nM	437 nM	20 nM	9.77 nM	44.7 nM	316 nM
CN(CCCCCCCCN(C)C(=O)CCCCCN(CC(=O)N1c2ccccc2C(=O)Nc2cccnc21)CC(=O)N1c2ccccc2C(=O)Nc2cccnc21)C(=O)CCCCCN(CC(=O)N1c2ccccc2C(=O)Nc2cccnc21)CC(=O)N1c2ccccc2C(=O)Nc2cccnc21		2140 nM		17.8 nM		
COc1ccccc1CNCCCCCCNCCCCCCCCNCCCCCCNCc1ccccc1OC [METHOCTRAMINE]	955 nM	363 nM	32.4 nM			
CN(CCCCCCCCN(C)CCCCCCN(CC(=O)N1c2ccccc2NC(=O)c2cccnc21)CC(=O)N1c2ccccc2NC(=O)c2cccnc21)CCCCCCN(CC(=O)N1c2ccccc2NC(=O)c2cccnc21)CC(=O)N1c2ccccc2NC(=O)c2cccnc21	2510 nM	1620 nM	158 nM			25.1 nM
CN(CCCCCCCCN(C)CCCCCCN(CC(=O)N1c2ccccc2C(=O)Nc2cccnc21)CC(=O)N1c2ccccc2C(=O)Nc2cccnc21)CCCCCCNCC(=O)N1c2ccccc2C(=O)Nc2cccnc21 [TRIPITRAMINE]	148 nM		11.5 nM			3.55 nM
CN(CCCCCCCCN(C)C(=O)CCCCCNCCCC(=O)N1c2ccccc2C(=O)Nc2cccnc21)C(=O)CCCCCN		1.86 nM		0.457 nM		
CN(CCCCCCN)CCCCCCCCN(C)CCCCCCNCCC(=O)N1c2ccccc2C(=O)Nc2cccnc21		17 nM		2.69 nM		
CN(CCCCCCCCN(C)C(=O)CCCCCNCCC(=O)N1c2ccccc2C(=O)Nc2cccnc21)C(=O)CCCCCN		18.2 nM		9.12 nM		
CN(CCCCCCN)CCCCCCCCN(C)CCCCCCNCC(=O)N1c2ccccc2C(=O)Nc2cccnc21	331 nM	275 nM	15.8 nM			4.37 nM
CN(CCCCCCCCN(C)CCCCCCNCC(=O)N1c2ccccc2NC(=O)c2cccnc21)CCCCCCNCC(=O)N1c2ccccc2NC(=O)c2cccnc21	2570 nM	537 nM	36.3 nM	5.25 nM	20.9 nM	14.5 nM
CN(CCCCCCCCN(C)C(=O)CCCCCN(CC(=O)N1c2ccccc2C(=O)Nc2cccnc21)CC(=O)N1c2ccccc2C(=O)Nc2cccnc21)C(=O)CCCCCNCC(=O)N1c2ccccc2C(=O)Nc2cccnc21	5750 nM	550 nM	158 nM			50.1 nM
CN(CCCCCCN)CCCCCCCCN(C)CCCCCCNCCCCC(=O)N1c2ccccc2C(=O)Nc2cccnc21		19.5 nM		0.977 nM		
CN(CCCCCCCCN(C)CCCCCCN(CC(=O)N1c2ccccc2NC(=O)c2cccnc21)CC(=O)N1c2ccccc2NC(=O)c2cccnc21)CCCCCCNCC(=O)N1c2ccccc2NC(=O)c2cccnc21	398 nM	912 nM	39.8 nM	2.51 nM	0.912 nM	12.6 nM
CN(CCCCCCCCN(C)CCCCCCNCC(=O)N1c2ccccc2NC(=O)c2ccccc21)CCCCCCNCC(=O)N1c2ccccc2NC(=O)c2ccccc21	115 nM	112 nM	2.82 nM			14.8 nM
